Results on 13 compounds are retold here after ChEMBL document CHEMBL5230167, “Discovery of N-sulfonylated aminosalicylic acids as dual MCL-1/BCL-xL inhibitors” (RSC Med Chem, 2023).

The species named for experiment [1] is Homo sapiens. Nature of the experiment: Selectivity index, ratio of Ki for inhibition of FITC-labelled BAK BH3 peptide to 6His-MBP tagged recombinant human MCL-1 (172 to 327 residues) expressed in Escherichia coli assessed as inhibition constant to Ki for binding affinity to BCL-xL (unknown origin) assessed as inhibition constant.
Experiment [2] has as its target T1, Induced myeloid leukemia cell differentiation protein Mcl-1 (Homo sapiens, UniProt Q07820). Briefly: Inhibition of FITC-labelled BAK BH3 peptide to 6His-MBP tagged recombinant human MCL-1 (172 to 327 residues) expressed in Escherichia coli assessed as inhibition constant by fluorescence polarization competition assay. Summed up: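 Fluorescence polarization competition: compounds titrated into a mixture of MCL-1 (residues 172–327) and FITC-labelled BAK BH3 peptide. Displacement of the peptide was followed by the change in polarization, and Ki was derived from the competition titration.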
(In general: In fluorescence polarisation assays a small probe gives low polarisation when free and higher when bound to something large.)

Experiment [3] concerns the target Bcl-2-like protein 1 (Homo sapiens, UniProt Q07817). Briefly: Binding affinity to BCL-xL (unknown origin) assessed as inhibition constant.
Experiment [4] addresses T1, Induced myeloid leukemia cell differentiation protein Mcl-1. Nature of the experiment: Binding affinity to MCL-1 (unknown origin) assessed as inhibition constant.
The species named for experiment [5] is Homo sapiens. Nature of the experiment: Selectivity index, ratio of Ki for inhibition of FITC-labelled BAK BH3 peptide to MCL-1 (172 to 327 residues) (unknown origin) assessed as inhibition constant to Ki for binding affinity to BCL-xL (unknown origin) assessed as inhibition constant.

Structures are written as SMILES.

Sequence of Bcl-2-like protein 1 (Q07817 whole entry): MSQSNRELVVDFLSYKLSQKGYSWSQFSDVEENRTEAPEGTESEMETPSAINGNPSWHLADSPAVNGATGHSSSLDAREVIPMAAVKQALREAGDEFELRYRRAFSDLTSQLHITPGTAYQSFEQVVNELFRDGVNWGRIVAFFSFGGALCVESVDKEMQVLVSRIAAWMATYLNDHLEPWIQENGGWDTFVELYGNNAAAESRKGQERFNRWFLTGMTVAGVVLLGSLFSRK
T1 sequence (Q07820 whole entry, the tested form may be a part): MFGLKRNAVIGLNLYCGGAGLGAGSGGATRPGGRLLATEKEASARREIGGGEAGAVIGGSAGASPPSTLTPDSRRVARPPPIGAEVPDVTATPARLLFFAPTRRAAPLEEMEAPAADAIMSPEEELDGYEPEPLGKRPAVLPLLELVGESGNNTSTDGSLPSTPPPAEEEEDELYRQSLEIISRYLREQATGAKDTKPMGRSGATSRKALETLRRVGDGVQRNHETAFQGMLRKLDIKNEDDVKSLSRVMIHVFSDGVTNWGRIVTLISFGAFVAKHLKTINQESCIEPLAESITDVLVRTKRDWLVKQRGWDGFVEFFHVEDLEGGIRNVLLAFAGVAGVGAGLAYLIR

As to `Cc1cc(Oc2ccc(S(=O)(=O)N(CC(C)C)c3ccc(O)c(C(=O)O)c3)cc2)cc(C)c1Cl`, the Ratio Ki in experiment [1] is 4.96. On the same count and under the same terms, the value for `CC(C)CN(c1ccc(C(=O)O)c(O)c1)S(=O)(=O)c1ccc(-c2ccccc2)cc1` was 2.63. By Ki is commonly meant the dissociation constant of the complex between target and ligand, obtained from inhibition or displacement. As to `Cc1cc(Oc2ccc(S(=O)(=O)N(c3ccc(C(=O)O)c(O)c3)C3CCCC3)cc2)cc(C)c1Cl`, the Ki in experiment [2] amounted to 1760 nM; in experiment [3], 1910 nM. For the same compound, the Ratio Ki in experiment [1] came out at 1.08. Regarding `Cc1cc(Oc2ccc(S(=O)(=O)N(CC(C)C)c3ccc(C(=O)O)c(O)c3)cc2)cc(C)c1Cl`, the Ki is 778 nM in experiment [2] and 1630 nM in experiment [3]. The Ratio Ki in experiment [1] came out at 2.09.

For the compound `CC(C)CN(c1ccc(O)c(C(=O)O)c1)S(=O)(=O)c1ccc2ccccc2c1`, the Ratio Ki in experiment [1] was found to be 5.94. In the case of `Cc1cc(Oc2ccc(S(=O)(=O)N3CCCc4cc(C(=O)O)ccc43)cc2)cc(C)c1Cl`, the inhibitory constant (Ki) in experiment [4] came out at 2730 nM; in experiment [3], 3560 nM. Regarding `CC(C)CN(c1ccc(C(=O)O)c(O)c1)S(=O)(=O)c1ccccc1`, the Ratio Ki in experiment [1] is 0.8.

For `CC(C)CN(c1ccc(O)c(C(=O)O)c1)S(=O)(=O)c1ccccc1`, the Ratio Ki in experiment [1] was 1.06. Besides, the Ki in experiment [3] was 49300 nM. Turning to `CC(C)CN(c1ccc(C(=O)O)c(O)c1)S(=O)(=O)c1ccc(Oc2ccccc2)cc1`, the Ratio Ki in experiment [1] is 3.12.

Take `Cc1cc(Oc2ccc(S(=O)(=O)N3CC(C(=O)O)Cc4ccccc43)cc2)cc(C)c1Cl` (racemic): the Ki in experiment [3] was 5010 nM. In experiment [5], the Ratio Ki was 42. As for `CC(C)CN(c1ccc(C(=O)O)c(O)c1)S(=O)(=O)c1ccc2ccccc2c1`, in experiment [1], the Ratio Ki turned out to be 3.12.

Regarding `CC(C)CN(c1ccc(O)c(C(=O)O)c1)S(=O)(=O)c1ccc(-c2ccccc2)cc1`, the Ratio Ki in experiment [1] was 1.59. In the case of `Cc1cc(Oc2ccc(S(=O)(=O)N(Cc3ccccc3)c3ccc(C(=O)O)c(O)c3)cc2)cc(C)c1Cl`, the Ratio Ki in experiment [1] stood at 2.65.
